The values below come from paper PMC2834294 (Chemistry & biology, 2010).

Each structure is given as a SMILES string. Some results are limits rather than exact numbers.

In test [1] the target is T1, TRPML3 (Homo sapiens, UniProt Q8TDD5).
T1 sequence (Q8TDD5 1-553): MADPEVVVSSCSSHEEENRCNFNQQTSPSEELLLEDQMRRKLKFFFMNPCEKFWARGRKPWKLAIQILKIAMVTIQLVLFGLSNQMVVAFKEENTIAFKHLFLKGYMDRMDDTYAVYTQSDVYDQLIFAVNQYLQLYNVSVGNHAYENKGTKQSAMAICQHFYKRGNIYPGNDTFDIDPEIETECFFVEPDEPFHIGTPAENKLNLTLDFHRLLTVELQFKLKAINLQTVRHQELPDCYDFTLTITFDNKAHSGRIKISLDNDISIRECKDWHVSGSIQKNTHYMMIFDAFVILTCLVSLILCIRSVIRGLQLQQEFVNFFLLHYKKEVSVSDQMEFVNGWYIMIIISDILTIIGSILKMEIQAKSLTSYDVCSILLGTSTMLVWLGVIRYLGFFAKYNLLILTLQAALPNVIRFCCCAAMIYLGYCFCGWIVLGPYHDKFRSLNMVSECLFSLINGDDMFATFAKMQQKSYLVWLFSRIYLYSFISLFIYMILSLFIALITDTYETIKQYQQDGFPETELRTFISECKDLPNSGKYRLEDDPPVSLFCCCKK
In kind it is cell-based. The following applies: HEK293, read-out: Max % Activation (TRPML3). Summed up:
(§1)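 HEK293 lines stably expressed YFP-fused human TRPML3 or zebrafish TRPN1 (G418 0.8 mg/ml, twice subcloned) and were plated at 1,500 cells/well for 23 h at 37 °C. After Fluo-8 loading (1 h 37 °C, 30 min RT), a 5 s basal read and 120 s post-addition read were taken. Max/basal ratios were normalized to DMSO and carbachol (87 µM).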

The target of another test is danio rerio TRPN1 (Danio rerio, UniProt Q7T1G6). Type of test: cell-based. Summed up: as §1
Sequence of danio rerio TRPN1 (Q7T1G6 1-1614): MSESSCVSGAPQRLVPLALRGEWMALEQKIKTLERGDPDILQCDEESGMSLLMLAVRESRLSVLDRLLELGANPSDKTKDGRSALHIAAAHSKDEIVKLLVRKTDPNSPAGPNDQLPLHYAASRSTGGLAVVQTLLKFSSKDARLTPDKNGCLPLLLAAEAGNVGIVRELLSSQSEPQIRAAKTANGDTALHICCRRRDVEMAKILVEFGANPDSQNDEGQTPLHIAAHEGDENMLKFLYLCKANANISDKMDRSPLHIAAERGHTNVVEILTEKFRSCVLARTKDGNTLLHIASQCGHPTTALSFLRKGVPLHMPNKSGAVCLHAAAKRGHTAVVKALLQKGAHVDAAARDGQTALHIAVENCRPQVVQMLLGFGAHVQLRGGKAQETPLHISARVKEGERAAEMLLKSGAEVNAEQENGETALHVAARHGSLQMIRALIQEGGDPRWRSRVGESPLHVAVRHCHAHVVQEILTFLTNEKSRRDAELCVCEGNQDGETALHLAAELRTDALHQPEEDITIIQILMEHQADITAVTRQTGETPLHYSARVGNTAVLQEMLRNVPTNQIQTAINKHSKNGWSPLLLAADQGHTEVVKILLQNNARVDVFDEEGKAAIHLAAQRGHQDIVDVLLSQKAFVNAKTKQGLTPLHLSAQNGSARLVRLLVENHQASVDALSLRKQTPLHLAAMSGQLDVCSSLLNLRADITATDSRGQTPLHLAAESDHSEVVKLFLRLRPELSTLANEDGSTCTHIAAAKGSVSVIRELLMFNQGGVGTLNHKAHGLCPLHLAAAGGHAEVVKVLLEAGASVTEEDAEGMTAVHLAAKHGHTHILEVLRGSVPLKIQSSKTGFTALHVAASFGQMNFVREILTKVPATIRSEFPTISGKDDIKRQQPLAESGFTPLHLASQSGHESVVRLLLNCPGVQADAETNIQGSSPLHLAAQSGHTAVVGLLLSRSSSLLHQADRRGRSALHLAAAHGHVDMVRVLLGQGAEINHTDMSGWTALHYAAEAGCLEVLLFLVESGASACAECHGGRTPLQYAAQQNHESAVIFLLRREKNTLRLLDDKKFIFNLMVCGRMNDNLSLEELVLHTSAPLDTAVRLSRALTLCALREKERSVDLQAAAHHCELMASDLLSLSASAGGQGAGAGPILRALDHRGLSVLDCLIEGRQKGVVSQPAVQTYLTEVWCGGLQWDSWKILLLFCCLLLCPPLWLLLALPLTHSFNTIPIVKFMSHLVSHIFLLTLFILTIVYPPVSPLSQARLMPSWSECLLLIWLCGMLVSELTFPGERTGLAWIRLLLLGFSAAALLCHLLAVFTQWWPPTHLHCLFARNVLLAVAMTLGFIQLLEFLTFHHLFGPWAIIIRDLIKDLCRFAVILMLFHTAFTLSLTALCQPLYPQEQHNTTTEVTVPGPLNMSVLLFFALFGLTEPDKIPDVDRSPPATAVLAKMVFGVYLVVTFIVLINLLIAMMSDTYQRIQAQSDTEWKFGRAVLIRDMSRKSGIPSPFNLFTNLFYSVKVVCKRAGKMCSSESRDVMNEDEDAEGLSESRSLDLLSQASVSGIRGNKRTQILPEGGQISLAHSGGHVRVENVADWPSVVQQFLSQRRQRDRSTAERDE
The target of test [2] is T1, TRPML3. The test can be described thus: Fura-2 calcium imaging, HEK293 cells transiently expressing TRPML3. Type of test: cell-based. Summed up:
(§2)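 HEK293 cells were transiently transfected (Genejammer) with the human channel construct or YFP control and measured 24 h later. Cells on glass coverslips were loaded with 4 µM fura-2-AM in bath solution (mM: 138 NaCl, 6 KCl, 2 MgCl2, 2 CaCl2, 10 HEPES, 5.5 D-glucose; pH 7.4). Compounds were applied at 10 µM and the F340/F380 ratio recorded. Values are mean ± SEM, n≥3.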

For test [3], the target named is T1, TRPML3. The test can be described thus: Whole-cell patch-clamp, HEK293 cells transiently transfected with TRPML3. Type of test: cell-based. Summed up:
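Whole-cell patch clamp was done on HEK293 cells 24 h after transient transfection with human TRPML3 or YFP; constitutively active TRPML3(A419P) cells served as positive control. Bath solution (mM): 138 NaCl, 5.4 KCl, 2 MgCl2, 2 CaCl2, 10 HEPES, 10 d-glucose; pH 7.4. Pipette solution (mM): 140 CsCl, 10 HEPES, 3 ATP-Na, 1 BAPTA, 2 MgCl2; pH 7.2. Compounds at 10 µM were perfused. Capacitance-normalized current at −80 mV is reported as mean ± SEM, n≥3.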

Another test concerns the target TRPML1(NC) (Homo sapiens, UniProt Q9GZU1). The test can be described thus: Fura-2 calcium imaging, HEK293 cells expressing TRPML1. In kind it is cell-based. As to conditions: 10 µM, plasma membrane-localized TRPML1 variant. Summed up: as §2
Test [4] relates to TRPM2, TRPV2, TRPC3, TRPN1, TRPA1. The test can be described thus: Fura-2 calcium imaging selectivity, HEK293 cells expressing other TRP channels. In kind it is cell-based. Summed up:
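HEK293 cells were transiently transfected (Genejammer) with expression vectors for each TRP channel and measured 24 h later. Cells on coverslips were loaded with 4 μM fura-2-AM in bath solution (mM: 138 NaCl, 6 KCl, 2 MgCl₂, 2 CaCl₂, 10 HEPES, 5.5 D-glucose, pH 7.4). [Ca²⁺]i increases to 10 µM test compound were imaged on a monochromator-based system.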

Test [5] deals with T1, TRPML3. The experiment in a line: Excised. In kind it is cell-based.
For test [6], the system named is TRPML3. Type of test: cell-based. An outline of the steps:
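Whole-cell recordings used HEK293 cells expressing TRPML3 with 100% series-resistance compensation. Pipette solution (mM): 140 CsCl, 10 HEPES, 3 ATP-Na, 1 BAPTA, 2 MgCl2; pH 7.2. Compound at 10 µM was perfused in endolymph-like solution (mM: 2 NaCl, 150 KCl, 0.25 CaCl2, 10 HEPES, 10 glucose; pH 7.4) or in standard bath. Inward current at −80 mV was normalized to capacitance.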

A further test relates to cochlear hair cells. The test can be described thus: Recording from acutely isolated cochlear hair cells. Type of test: cell-based, rat. The following applies: up-to 100 µM; in SBS, SN-2 also in ELS.
The subject of test [7] is primary human epidermal melanocytes. The test can be described thus: Calcium imaging in primary human epidermal melanocytes. Type of test: cell-based. As to conditions: concentrations up-to 100 µM; SN-2 at 30 µM and 100 µM. An outline of the steps: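 Primary neonatal human epidermal melanocytes were cultured in medium 254 with HMGS at 37 °C and 5% CO2. Intracellular Ca2+ was imaged after applying compounds at 100 µM, with one compound also at 30 µM. Data are mean ± SEM from more than 3 independent experiments of 20–30 cells each.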

In test [8] the target is T2, TRPML3 coexpressed with TRPML1 (Homo sapiens, UniProt Q8TDD5).
T2 sequence (Q8TDD5 1-553): T1 sequence (Q8TDD5 1-553)
The experiment in a line: Calcium imaging, HEK293 cells coexpressing TRPML3 with TRPML1. In kind it is cell-based. The following applies: 10 µM. An outline of the steps: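 Human TRPML3 and TRPML1 were transiently coexpressed in HEK293 cells (Genejammer) and imaged 24 h post-transfection. Cells on glass coverslips were loaded with 4 μM fura-2-AM in bath solution (mM: 138 NaCl, 6 KCl, 2 MgCl₂, 2 CaCl₂, 10 HEPES, 5.5 D-glucose, pH 7.4) and read on a monochromator imaging system. Test compound was 10 μM. Mean ± SEM, n≥3 independent experiments, 20–30 cells each.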

For test [9], the system named is melanocytes expressing dynamin. The test can be described thus: Calcium imaging, melanocytes transfected with wild type dynamin. In kind it is cell-based, human. The following applies: 30 µM. Summed up: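 Human epidermal melanocytes (medium 254 plus HMGS) were transfected with wild-type dynamin, DynK44A or YFP control. Intracellular Ca2+ was imaged after applying compounds at 30 µM each. Data are mean ± SEM from at least 3 independent experiments of 20–30 cells each.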

Sequence of TRPML1(NC) (Q9GZU1 17-572 limits assumed): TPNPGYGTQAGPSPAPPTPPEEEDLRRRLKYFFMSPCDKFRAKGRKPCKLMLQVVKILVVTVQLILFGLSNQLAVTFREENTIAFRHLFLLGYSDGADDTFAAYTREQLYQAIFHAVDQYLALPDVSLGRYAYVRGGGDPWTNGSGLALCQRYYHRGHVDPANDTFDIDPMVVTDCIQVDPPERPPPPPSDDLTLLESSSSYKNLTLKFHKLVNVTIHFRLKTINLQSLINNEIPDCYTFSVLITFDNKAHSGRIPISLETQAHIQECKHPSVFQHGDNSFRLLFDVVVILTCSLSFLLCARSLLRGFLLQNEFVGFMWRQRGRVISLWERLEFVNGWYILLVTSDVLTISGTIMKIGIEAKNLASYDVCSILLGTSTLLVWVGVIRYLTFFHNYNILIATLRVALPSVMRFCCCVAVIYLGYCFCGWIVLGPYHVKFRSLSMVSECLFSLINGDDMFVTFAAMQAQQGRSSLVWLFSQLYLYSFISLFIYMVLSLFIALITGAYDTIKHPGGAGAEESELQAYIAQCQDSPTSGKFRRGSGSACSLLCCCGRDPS

In the case of `Cc1cc(C)c(C2=NOC3C4CCC(C4)C23)c(C)c1` (centres unmarked) [SN-2, 5-mesityl-3-oxa-4-azatricyclo[5.2.1.0∼2,6∼]dec-4-ene], the Emax is 149 ± 11% on TRPML3 [1] and 3 ± 1% on danio rerio TRPN1 (HEK293, read-out: Max % Activation (Control)). For the same compound, on danio rerio TRPN1, the EC50 is over 29.9 µM. Besides, on TRPML3 [2] (10 µM compound, mean ±SEM (n≥3)), the “⊗F340/F380 (TRPML3)” value is recorded as 1.08 ±0.05. Further, the “kinetics of intracellular calcium increase” value at TRPML3 [2] (TRPML3-transfected HEK293 cells) is given as “much more rapid increase than the other compounds”. On TRPML3 [3] (current density at −80 mV, 10 µM in standard bath solution, mean ±SEM (n≥3)), the “nA/pF (-80 mV) (TRPML3)” value is on record as −0.30 ±0.07 nA/pF. Moreover, the “average current density relative to constitutively active TRPML3 A419P” value on TRPML3 [3] (whole-cell, −80 mV) is given as “comparable to average current densities obtained from cells expressing the constitutively active varitint-waddler mutant isoform A419P”. Further, the “activation of mutant TRPML1(NC) isoform” value at TRPML1(NC) is on record as “did not show any activity”. In addition, the “activation of other TRP channels tested” value in [4] is “did not show any activity on other TRP channels”. Moreover, the “conductance of TRPML3 channels” value at TRPML3 [5] (activated with 10 µM SN-2, at −80 mV, estimate) is recorded as “approximately 10 pS”. Further, the “TRPML3 activity in excised patches” value at TRPML3 [5] (patches held at −80 mV) is given as “markedly increased TRPML3 activity”. Moreover, the “increase in current densities, compound + ELS vs ELS alone or compound in SBS” value in the test with TRPML3 [6] (10 µM compound, ELS 2 mM Na+, 150 mM K+) is at most 10 fold. The “average current densities, compound + ELS” value in the test with TRPML3 [6] (10 µM, at −80 mV) is “up to 3 nA/pF”. Also, in the test on cochlear hair cells, the “TRPML3 channel activity in cochlear hair cells” value is on record as “Neither compound at concentrations of up-to 100 µM, with or without endolymph-like extracellular solution, elicited TRPML3 channel activity”. Also, the “[Ca2+]i response in primary human epidermal melanocytes” value in test [7] was “elicited a stronger response”. Also, the “calcium imaging response when TRPML1 was coexpressed with TRPML3” value in [8] was “strong reduction of the calcium imaging responses”. Besides, in test [9], the “response in melanocytes expressing wild type dynamin” value is on record as “reduction of the response”.

A word on the EC50: it is the concentration that produces a half-maximal response. Lower therefore signals a more potent agent.
